According to ChEMBL document CHEMBL1134337, “Behavioral approach to nondyskinetic dopamine antagonists: identification of seroquel” (J Med Chem, 2001):

What was measured:
Mus musculus [1] = test: Antagonism of apomorphine induced climbing was determined in female swiss -Webster mice after (ip) administration of 20 mg/kg; type: functional
In short: (§1)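 Female Swiss-Webster mice (about 20 g) were fasted about 24 h, then given test compound or vehicle ip or po (N = 20 per group). Vehicle was 0.5% w/w hydroxypropylmethylcellulose with 0.1% w/w Tween 80 in water. After 30 min, mice received apomorphine HCl 1.25 mg/kg sc. At 13 min, each mouse was watched for 1 min; score was mean of highest and lowest rung of 27. Groups were compared with vehicle by Student's t-test.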

Mus musculus [2] = test: Antagonism of apomorphine induced climbing was determined in female swiss -Webster mice after (po) administration of 10 mg/kg; type: functional; in short: as §1
[3] = molecular target: D(2) dopamine receptor (Rattus norvegicus) (UniProt P61169); test: Binding affinity at dopamine receptor D2 from rat by spiropiperidone displacement.
In short: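 D2 receptor binding was read as % displacement of spiropiperidone, with test compound at 1000 nM unless stated otherwise. IC50 values used at least five concentrations per compound in triplicate. Each value is the mean of two replicate experiments differing by 5% or less.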

Mus musculus [4] = test: Antagonism of apomorphine induced climbing was determined in female swiss -Webster mice after (ip) administration of 5 mg/kg; type: functional; in short: as §1
Mus musculus [5] = test: Antagonism of apomorphine induced climbing was determined in female swiss -Webster mice after (ip) administration of 10 mg/kg; type: functional; in short: as §1
Mus musculus [6] = test: Antagonism of apomorphine induced climbing was determined in female swiss -Webster mice after (po) administration of 20 mg/kg; type: functional; in short: as §1
Mus musculus [7] = test: Antagonism of apomorphine induced climbing was determined in female swiss -Webster mice after (po) administration of 5 mg/kg; type: functional; in short: as §1
Mus musculus [8] = test: Antagonism of apomorphine induced climbing was determined in female swiss -Webster mice after (po) administration of 40 mg/kg; type: functional; in short: as §1
Mus musculus [9] = test: Antagonism of apomorphine induced climbing was determined in female swiss -Webster mice after (ip) administration of 40 mg/kg; type: functional; in short: as §1
Mus musculus [10] = test: Antagonism of apomorphine induced climbing was determined in female swiss -Webster mice after (p.o.) +SKF525A administration of 40 mg/kg; type: functional; details: route oral; in short: as §1
Mus musculus [11] = test: Antagonism of apomorphine induced climbing was determined in female swiss -Webster mice after (p.o.) +SKF525A administration of 2.5 mg/kg; type: functional; details: route oral; in short: as §1
Mus musculus [12] = test: Antagonism of apomorphine induced climbing was determined in female swiss -Webster mice after (p.o.) +SKF525A administration of 10 mg/kg; type: functional; details: route oral; in short: as §1
Mus musculus [13] = test: Antagonism of apomorphine induced climbing was determined in female swiss -Webster mice after (p.o.) +SKF525A administration of 5 mg/kg; type: functional; details: route oral; in short: as §1
Mus musculus [14] = test: Antagonism of apomorphine induced climbing was determined in female swiss -Webster mice after (po) administration of 2.5 mg/kg; type: functional; in short: as §1
Mus musculus [15] = test: Antagonism of apomorphine induced climbing was determined in female swiss -Webster mice after (ip) administration of 2.5 mg/kg; type: functional; in short: as §1
Mus musculus [16] = test: Antagonism of apomorphine induced climbing was determined in female swiss -Webster mice after (p.o.) +SKF525A administration of 20 mg/kg; type: functional; details: route oral; in short: as §1
Mus musculus [17] = test: Antagonism of apomorphine induced swimming was determined in female swiss -Wbster mice after (ip) administration of 10 mg/kg; type: functional
Mus musculus [18] = test: Antagonism of apomorphine induced climbing was determined in female swiss -Wbster mice after (ip) administration of 20 mg/kg; type: functional; in short: as §1
Mus musculus [19] = test: Antagonism of apomorphine induced climbing was determined in female swiss -Wbster mice after (ip) administration of 10 mg/kg; type: functional; in short: as §1
Mus musculus [20] = test: Antagonism of apomorphine induced climbing was determined in female swiss -Wbster mice after (ip) administration of 40 mg/kg; type: functional; in short: as §1
[21] = Number of animals showing dyskinesias was determined in haloperidol sensitized 6 cebus monkeys after (po) administration of 10 mg/kg; type: functional; details: dose 20 mg/kg; in the assay text read “20 mg/kg” for “10 mg/kg”
In short: (§2)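 Adult female and male Cebus monkeys sensitized with oral haloperidol 1 mg/kg once per week until dyskinetic reactions occurred. Test drug given orally (2 mL/kg) in 0.5% w/w hydroxypropylmethylcellulose with 0.1% w/w Tween 80 in distilled water, at least 2 weeks between treatments. Two observers watched continuously for 6-7 h, recording reaction type and severity every 30 min. Score is monkeys with dyskinesias/monkeys tested.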

Mus musculus [22] = test: Antagonism of apomorphine induced swimming was determined in female swiss -Wbster mice after (ip) administration of 40 mg/kg; type: functional
Mus musculus [23] = test: Antagonism of apomorphine induced swimming was determined in female swiss -Wbster mice after (ip) administration of 20 mg/kg; type: functional
D(2) dopamine receptor = D(2) dopamine receptor (Rattus norvegicus, UniProt P61169); test: Inhibition of spiropiperidone binding at dopamine receptor D2 of rat.
Mus musculus [24] = test: Antagonism of apomorphine induced swimming was determined in female swiss -Webster mice after (ip) administration of 20 mg/kg; type: functional
Mus musculus [25] = test: Antagonism of apomorphine induced swimming was determined in female swiss -Webster mice after (ip) administration of 5 mg/kg; type: functional
Mus musculus [26] = test: Antagonism of apomorphine induced swimming was determined in female swiss -Webster mice after (ip) administration of 40 mg/kg; type: functional
[27] = Number of animals showing dyskinesias was determined in haloperidol sensitized 5 cebus monkeys after (po) administration of 20 mg/kg; 5/5; type: functional; in short: as §2
Mus musculus [28] = test: Antagonism of apomorphine induced swimming was determined in female swiss -Webster mice after (ip) administration of 10 mg/kg; type: functional
[29] = Number of animals showing dyskinesias was determined in haloperidol sensitized 5 cebus monkeys after (po) administration of 5 mg/kg; type: functional; in short: as §2
Mus musculus [30] = test: Antagonism of apomorphine induced swimming was determined in female swiss -Wbster mice after (po) administration of 80 mg/kg; type: functional
Mus musculus [31] = test: Antagonism of apomorphine induced swimming was determined in female swiss -Wbster mice after (po) administration of 40 mg/kg; type: functional
[32] = Number of animals showing dyskinesias was determined in haloperidol sensitized 13 cebus monkeys after (po) administration of 20 mg/kg; type: functional
In short: (§3)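 Adult male and female Cebus monkeys sensitized with haloperidol 1 mg/kg po weekly until dyskinetic reactions appeared. Drug given orally (2 mL/kg) in 0.5% w/w hydroxypropylmethylcellulose with 0.1% w/w Tween 80, at least 2 weeks between treatments. Two observers watched continuously for 6–7 h, logging reaction type and severity every 30 min. Score is the number of monkeys with dyskinesias over the number tested.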

Mus musculus [33] = test: Antagonism of apomorphine induced swimming was determined in female swiss -Wbster mice after (po) administration of 20 mg/kg; type: functional
Mus musculus [34] = test: Antagonism of apomorphine induced climbing was determined in female swiss -Webster mice after (ip) administration of 80 mg/kg; type: functional; in short: as §1
[35] = Number of animals showing dyskinesias was determined in haloperidol sensitized 11 cebus monkeys after (po) administration of 40 mg/kg; type: functional; in short: as §3
Mus musculus [36] = test: Antagonism of apomorphine induced swimming was determined in female swiss -Webster mice after (po) administration of 10 mg/kg; type: functional
In short: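 Female Swiss-Webster mice (~20 g), food-deprived ~24 h, N = 20 per group; oral dosing in 0.5% w/w hydroxypropylmethylcellulose with 0.1% w/w Tween 80 in water. Apomorphine given; mice placed in a circular tank (5.5 cm water, room temperature) with marks 180° apart. Each 180° swim counted, observed via overhead mirrors; group score derived from swim counts.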

[37] = Number of animals showing dyskinesias was determined in haloperidol sensitized 13 cebus monkeys after (po) administration of 10 mg/kg; type: functional; in short: as §3
[38] = Number of animals showing dyskinesias was determined in haloperidol sensitized 2 cebus monkeys after (po) administration of 80 mg/kg; type: functional; in short: as §2
[39] = Number of animals showing dyskinesias was determined in haloperidol sensitized 2cebus monkeys after (po) administration of 20 mg/kg; type: functional; in short: as §2
Mus musculus [40] = test: Antagonism of apomorphine induced climbing was determined in female swiss -Wbster mice after (ip) administration of 80 mg/kg; type: functional; in short: as §1
[41] = Number of animals showing dyskinesias was determined in haloperidol sensitized 4 cebus monkeys after (po) administration of 40 mg/kg; type: functional; in short: as §2
[42] = Number of animals showing dyskinesias was determined in haloperidol sensitized 2 cebus monkeys after (po) administration of 10 mg/kg; type: functional; in short: as §2
[43] = Number of animals showing dyskinesias was determined in haloperidol sensitized 2 cebus monkeys after (po) administration of 20 mg/kg; type: functional; in short: as §2
Mus musculus [44] = test: Antagonism of apomorphine induced swimming was determined in female swiss -Webster mice after (ip) administration of 2.5 mg/kg; type: functional

D(2) dopamine receptor, sequence (P61169 whole entry): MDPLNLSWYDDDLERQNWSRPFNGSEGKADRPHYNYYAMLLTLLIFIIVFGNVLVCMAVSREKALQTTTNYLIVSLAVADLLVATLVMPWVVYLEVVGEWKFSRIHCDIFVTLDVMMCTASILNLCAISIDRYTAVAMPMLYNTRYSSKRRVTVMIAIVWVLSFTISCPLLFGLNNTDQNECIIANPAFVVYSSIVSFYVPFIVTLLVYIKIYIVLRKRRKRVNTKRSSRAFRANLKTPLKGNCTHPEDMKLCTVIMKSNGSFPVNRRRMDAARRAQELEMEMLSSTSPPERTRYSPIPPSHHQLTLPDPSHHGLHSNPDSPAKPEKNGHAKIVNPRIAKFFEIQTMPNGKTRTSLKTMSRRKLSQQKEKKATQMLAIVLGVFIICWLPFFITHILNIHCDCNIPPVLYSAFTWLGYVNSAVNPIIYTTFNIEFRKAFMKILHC
D(2) dopamine receptor (Rattus norvegicus), sequence (P61169 whole entry): as above

CN1CCN(C2=Nc3ccccc3Oc3ccccc32)CC1
Activity (Mus musculus [1]): 0
Activity (Mus musculus [2]): 10
% displacement of spiropiperidone [3]: 27%
Activity (Mus musculus [4]): 13
Activity (Mus musculus [5]): 2
Activity (Mus musculus [6]): 3
Activity (Mus musculus [7]): 13
Activity (Mus musculus [8]): 3
Activity (Mus musculus [9]): 3
Activity (Mus musculus [10]): 19
Activity (Mus musculus [11]): 25
Activity (Mus musculus [12]): 24
Activity (Mus musculus [13]): 19
Activity (Mus musculus [14]): 19
Activity (Mus musculus [15]): 19
Activity (Mus musculus [16]): 18

OCCOCCN1CCN(C2=Nc3ccc(O)cc3Sc3ccccc32)CC1
Activity (Mus musculus [17]): 5
Activity (Mus musculus [18]): 5
Activity (Mus musculus [19]): 27
Activity (Mus musculus [20]): 0
No of monkeys [21]: 5
Activity (Mus musculus [22]): 31
Activity (Mus musculus [23]): 17
IC50 (D(2) dopamine receptor): 166 nM

COCC(CCN1CCN(C2=Nc3ccccc3Sc3ccccc32)CC1)OC (stereo unspecified)
Activity (Mus musculus [24]): 20
Activity (Mus musculus [1]): 0
Activity (Mus musculus [25]): 2
Activity (Mus musculus [4]): 21
Activity (Mus musculus [5]): 5
Activity (Mus musculus [26]): 32
Activity (Mus musculus [9]): 0
IC50 (D(2) dopamine receptor): 293 nM
No of monkeys [27]: 5
Activity (Mus musculus [28]): 8
No of monkeys [29]: 0

CN1CCN(C2=Nc3cc(Cl)ccc3Nc3ccccc32)CC1 [CLOZAPINE]
Activity (Mus musculus [30]): >15
Activity (Mus musculus [1]): 19
Activity (Mus musculus [31]): >13
No of monkeys [32]: 0
Activity (Mus musculus [5]): 23
Activity (Mus musculus [33]): 3
Activity (Mus musculus [34]): >0
Activity (Mus musculus [9]): >5
No of monkeys [35]: 0
Activity (Mus musculus [36]): 4
No of monkeys [37]: 0

OCCOCCN1CCN(C2=Nc3cc(F)ccc3Sc3ccccc32)CC1
No of monkeys [38]: 0
% displacement of spiropiperidone [3]: 34%
Activity (Mus musculus [18]): 16
No of monkeys [39]: 0
Activity (Mus musculus [20]): 14
Activity (Mus musculus [40]): 6
No of monkeys [41]: 0

COCC(CN1CCN(C2=Nc3ccccc3Sc3ccccc32)CC1)OC (stereo unspecified)
Activity (Mus musculus [24]): 28
Activity (Mus musculus [1]): 2
Activity (Mus musculus [25]): 9
Activity (Mus musculus [4]): 5
Activity (Mus musculus [5]): 1
Activity (Mus musculus [26]): 33
Activity (Mus musculus [9]): 0
No of monkeys [42]: 1
No of monkeys [43]: 1
IC50 (D(2) dopamine receptor): 795 nM
Activity (Mus musculus [28]): 17
Activity (Mus musculus [15]): 18
Activity (Mus musculus [44]): 5
